Published values of several laboratories.
Protocols differ between the studies behind these lines.
KCNH2: Voltage-gated inwardly rectifying potassium channel KCNH2 (KCNH2, Homo sapiens, UniProt Q12809)

The CC50 of `CC(C)n1ncc2c(C(=O)NCC3(C)CNC3)cc(C3CC3)nc21` is reported as over 100 µM (RD; cell growth or viability, neutral red).
The MRT(0-inf) of `COc1nc(-c2cccc(-c3ccccc3)c2C)ccc1CNCCNC(=O)CCCCCCCCCCC(=O)N1CCN(CCNC(=O)c2cc3c(=O)n4cccc(C)c4nc3n(CCc3cccs3)c2=N)CC1` is reported as 7.2 h (male Sprague-Dawley rat, plasma; intraperitoneal, 4 mg/kg).
`CCOC(=O)C1=C(CN2CCC[C@@H]2C(=O)Nc2ccc(B(O)O)cc2)NC(c2nccs2)=N[C@H]1c1ccc(F)cc1Br` has an inhibition of 83% (KCNH2; ion current, inhibitor, patch clamp; HEK293; 30 µM, pH 7.4).
With `COc1cc(N)c(Cl)cc1C(=O)NC1CCN(CCCOc2ccc(F)cc2)CC1OC` (stereo not shown) the inhibition was 60.7% (KCNH2; ion current, inhibitor, patch clamp; HEK293; 50 nM).
`COc1cc(N)c(Cl)cc1C(=O)NC1CCN(CCCOc2ccc(F)cc2)CC1OC` (stereo not shown) has an inhibition of 39% (KCNH2; ion current, inhibitor, patch clamp; HEK293; 10 nM, pH 7.4).
The inhibition of `CC(=O)N1CCC(C(=O)N2CCN3C(=O)c4cc(-c5ccccc5)ccc4NC(=O)C3C2)CC1` (stereo not shown) is reported as 5.6% (KCNH2; ion current, inhibitor, patch clamp; HEK293; 1 µM).
The tracer uptake of `COc1cccc(OC)c1-c1cc(C(=O)NC2(C(=O)O)C3CC4CC(C3)CC2C4)nn1-c1ccc(C(=O)N(C)CCCN(C)CCCN(C)C(=O)CN2CCN(CC(=O)[O-])CCN(CC(=O)[O-])CCN(CC(=O)[O-])CC2)cc1C(C)C.[177Lu+3]` (stereo not shown) is reported as 1.8 %ID/g (HT-29; bone; 4 h, tumour-bearing).
With `CC(C)NC(=O)COc1cccc(-c2nc(Nc3ccc4[nH]ncc4c3)c3ccccc3n2)c1` the IC50 was over 1 µM (Bile salt export pump (ABCB11, Homo sapiens, UniProt O95342); transporter uptake, inhibitor, radiometric).
For `CN1C[C@H](COc2nccc3c(NCc4ccco4)cc(Cl)nc23)OC1=O`, the inhibition was 8.8% (KCNH2; ion current, inhibitor; HEK293; 1 µM).
`N[C@H]1C(O)O[C@H](CO)[C@@H](O)[C@@H]1O` (stereo partly shown) has a viability of 97.9% (Caco-2; cell growth or viability, CCK-8; 50 mM).
The CC50 of `NC(=O)c1ncn([C@@H]2O[C@H](CO)[C@@H](O)[C@H]2O)n1` is reported as 104 µM (RD; cell growth or viability, MTT).
`COc1ccc2c(c1)CN(C(=O)CCN1CCC(Cc3ccccc3)CC1)CC[S@@+]2[O-]` has a Tmax of 0 h (male human, plasma; intravenous, 0.4 mg/kg, healthy volunteers).
For `O=C(COc1ccc(Cl)cc1)NC12CC(c3nnc([C@H]4C[C@@H](OC(F)(F)F)C4)o3)(C1)C2`, the Tmax was 4.03 h (human, plasma; oral, 45 mg, multiple doses, once daily, steady state, healthy volunteers).
The MRT(0-inf) of `C[C@H]1Oc2cc(cnc2N)-c2c(nn(C)c2C#N)CN(C)C(=O)c2ccc(F)cc21` is reported as 8.14 h (male Sprague-Dawley rat, plasma; oral, 5 mg/kg, single dose).
`Cn1c(=O)c2[nH]cnc2n(C)c1=O` has an MRT(0-inf) of 6.51 h (male Sprague-Dawley rat, plasma; intravenous, 11.25 mg/kg).
For `CC(C)n1cc(C#N)c2cc(-n3cc(C(=O)O)cn3)ccc21`, the Tmax was 2.99 h (human, plasma; oral, 100 mg, single dose, fasted, healthy volunteers).
